Active and inactive are the calls of the source. No cut-off for these calls is given here.
Columns and labels:
Staphylococcus aureus = assay: Antibacterial activity against Staphylococcus aureus at 30 ug/disk by agar diffusion assay; type: functional, organism-based
Escherichia coli = assay: Antibacterial activity against Escherichia coli at 30 ug/disk by agar diffusion assay; type: functional, organism-based
Klebsiella aerogenes = assay: Antibacterial activity against Klebsiella aerogenes at 30 ug/disk by agar diffusion assay; type: functional, organism-based
Salmonella typhimurium = assay: Antibacterial activity against Salmonella Typhimurium at 30 ug/disk by agar diffusion assay; type: functional, organism-based; conditions: Salmonella enterica subsp. enterica serovar Typhimurium
Enterobacter cloacae = assay: Antibacterial activity against Enterobacter cloacae at 30 ug/disk by agar diffusion assay; type: functional, organism-based
RAW264.7 [1] = assay: Inhibition of NO production in LPS-stimulated mouse RAW264.7 cells assessed as nitrite accumulation after 10 mins by Griess reaction method; type: functional, cell-based; conditions: RAW264.7, 10 min
Outline: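 Cells were stimulated 24 h with LPS (1 μg/mL) alone or with samples (250, 50, 10, 2 μM). Supernatant was mixed 1:1 with Griess reagent (0.1% naphthalene diamine dihydrochloride, 1% sulfanilamide, 2.5% H3PO4) for 10 min at room temperature. Absorbance at 540 nm was converted against a sodium nitrite standard curve. Mean ± SD of triplicates.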

RAW264.7 [2] = assay: Cytotoxicity against mouse RAW264.7 cells after 24 hrs by WST-1 assay; type: cell-based; conditions: RAW264.7, 24 h
Outline: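 Cells were exposed 24 h to LPS (1 μg/mL) alone or with samples (250, 50, 10, 2 μM). WST-1 reagent was then added for 2 h, and formazan was read at 450 nm. Mean ± SD of triplicate experiments.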

RAW264.7 [3] = assay: Inhibition of LPS-induced iNOS mRNA expression in mouse RAW264.7 cells at 12.5 to 50 uM by […]; type: functional, cell-based
Outline: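 Total RNA from LPS (1 μg/mL)-stimulated cells was isolated by Tri-Reagent. RNA (1 μg) was primed with oligo(dT)18 (70 °C, 5 min) and reverse-transcribed with M-MuLV and 0.5 μM dNTP (25 °C 5 min, 37 °C 60 min), then inactivated at 70 °C for 15 min.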

RAW264.7 [4] = assay: Antiinflammatory activity in mouse RAW264.7 cells assessed as suppression of LPS-stimulated IL6 production at 25 to 50 uM after 24 hrs by ELISA; type: functional, cell-based
Outline: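 Cells at 1.5 × 10^5 cells/mL were preincubated 18 h, then given LPS (1 μg/mL) plus samples (50 and 25 μM) for 24 h. Samples were dissolved in EtOH and diluted in DMEM, with final solvent ≤0.1%. IL-6 in the supernatant was measured by mouse ELISA. Mean ± SD of triplicate experiments.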

RAW264.7 [5] = assay: Antiinflammatory activity in mouse RAW264.7 cells assessed as inhibition of LPS-stimulated IL6 mRNA expression at 12.5 to 50 uM by RT-PCR; type: functional, cell-based
[6] = molecular target: T1, Prostaglandin G/H synthase 2 (Mus musculus) (UniProt Q05769); assay: Inhibition of COX2-mediated PGE2 production in LPS-stimulated mouse RAW264.7 cells at 25 to 50 uM by ELISA
T1 sequence (whole entry): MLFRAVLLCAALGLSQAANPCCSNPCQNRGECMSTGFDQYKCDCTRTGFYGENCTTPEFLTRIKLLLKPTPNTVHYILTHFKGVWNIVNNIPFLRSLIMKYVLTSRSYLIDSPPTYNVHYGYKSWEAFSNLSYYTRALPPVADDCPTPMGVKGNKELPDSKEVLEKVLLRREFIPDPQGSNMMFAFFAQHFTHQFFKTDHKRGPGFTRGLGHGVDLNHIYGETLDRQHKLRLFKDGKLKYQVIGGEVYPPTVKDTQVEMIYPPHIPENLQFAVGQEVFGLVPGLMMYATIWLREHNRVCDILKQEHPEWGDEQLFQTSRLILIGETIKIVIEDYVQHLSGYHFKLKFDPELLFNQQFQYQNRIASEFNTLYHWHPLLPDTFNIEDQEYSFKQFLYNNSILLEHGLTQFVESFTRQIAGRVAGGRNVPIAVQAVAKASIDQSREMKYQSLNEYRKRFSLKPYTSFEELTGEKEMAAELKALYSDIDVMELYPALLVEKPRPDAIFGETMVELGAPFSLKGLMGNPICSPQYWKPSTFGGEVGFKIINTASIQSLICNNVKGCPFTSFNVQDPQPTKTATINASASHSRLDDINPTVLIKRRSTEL

Structure (SMILES) | Activity (Staphylococcus aureus) | Activity (Escherichia coli) | Activity (Klebsiella aerogenes) | Activity (Salmonella typhimurium) | Activity (Enterobacter cloacae) | IC50 (RAW264.7 [1]) [µM] | IC50 (RAW264.7 [2]) [µM] | inhibition (RAW264.7 [3]) | Activity (RAW264.7 [4]) | inhibition (RAW264.7 [5]) | inhibition [6]
N=C(N)NCCC[C@@H](NC(=O)c1ccc(OC(=O)c2c[nH]c3ccccc23)cc1)C(=O)O | inactive | inactive | inactive | inactive | inactive | – | – | – | – | – | –
N[C@@H](Cc1ccc(OC(=O)c2c[nH]c3cc(Br)c(O)cc23)cc1)C(=O)O [HERDMANINE D] | inactive | inactive | inactive | inactive | inactive | 9 | 170 | Active | Active | Active | Active
N=C(N)NCCC[C@@H](NC(=O)c1ccc(OC(=O)c2ccc(O)cc2)cc1)C(=O)O [HERDMANINE C] | inactive | inactive | inactive | inactive | inactive | 96 | – | Active | Active | Active | Active

Source: ChEMBL document CHEMBL1914300, “Anti-inflammatory amino acid derivatives from the ascidian Herdmania momus” (J Nat Prod, 2011)
